Measurements: ChEMBL document CHEMBL5576109, “Hydantoin derivative dimers as broad-spectrum antimicrobial agents against ESKAPE pathogens with enhanced killing rate and stability” (RSC Med Chem, 2024)
≈ marks a conversion by molar mass, not a printed value. Calls of active or inactive are those of the source. No cut-off for these calls is given here.

Legend:
Staphylococcus aureus [1] = experiment: Bactericidal activity against Staphylococcus aureus ATCC 29213 assessed as reduction in colony forming units at 1 to 4 times of MIC by time-kill kinetics assay; assay type: functional, organism-based; conditions: time 15-120 min, TDE = time-dependent effect
Method in brief: (§1)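 Bacteria grown at 37 °C to mid-log phase and diluted to 1 × 10^6 CFU/mL. […] Mixtures diluted 10^2–10^4-fold and plated on TSB agar; colonies counted after 20 h at 37 °C.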

Escherichia coli [2] = experiment: Induction of ROS generation in Escherichia coli ATCC 25922 assessed as fold increase in fluorescence intensity at 0.5 MIC concentration incubated for 30 mins by DCFH-DA staining based analysis; assay type: functional; conditions: 0.5 h
Method in brief: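 Overnight 37 °C cultures washed three times and resuspended in PBS, diluted to OD600 0.1, and mixed with DCFH-DA (5 µM). Treated with a range of compound concentrations for 30 min at 37 °C in the dark. Fluorescence read at Ex 488 / Em 530 nm.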

Escherichia coli [3] = experiment: Antibacterial activity against Escherichia coli ATCC 25922 assessed as inhibition of bacterial growth by measuring fold increase in MIC compound preincubated at 40 degree C for 1 hr followed by bacterial culture addition and measured after 16 to 18 hrs by TECAN SPARK microplate reader analysis; assay type: functional; conditions: time 16-18 hrs
Staphylococcus aureus [4] = experiment: Antibacterial activity against Staphylococcus aureus ATCC 29213 assessed as inhibition of bacterial growth by measuring fold increase in MIC measured after 16 to 18 hrs in presence of 10% FBS by TECAN SPARK microplate reader analysis; assay type: functional; conditions: time 16-18 hrs
Method in brief: (§2)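 Salt/serum stability. Exponential-phase bacteria incubated 16–18 h with compound in medium supplemented with 10 mM NaCl, 10 mM KCl, 10 mM MgCl2, 10% DMEM or 10% FBS. Stability judged from the change in MIC.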

Staphylococcus aureus [5] = experiment: Antibacterial activity against Staphylococcus aureus ATCC 29213 assessed as inhibition of bacterial growth by measuring fold increase in MIC measured after 16 to 18 hrs in presence of 10% DMEM by TECAN SPARK microplate reader analysis; assay type: functional; conditions: time 16-18 hrs; method in brief: as §2
Acinetobacter baumannii = experiment: Antibacterial activity against Acinetobacter baumannii ATCC 19606 assessed as reduction bacterial growth after 16 hrs by TECAN SPARK microplate reader analysis; assay type: functional
Method in brief: (§3)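 Single colony grown overnight in 4 mL TSB at 37 °C, diluted 100-fold and grown to mid-log phase. Compounds 2-fold serially diluted in TSB and mixed 1:1 with bacteria in TSB (1 × 10^6 CFU/mL). Incubated 16 h at 37 °C, then A600 read. MIC taken as the lowest concentration giving complete growth inhibition.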

Staphylococcus aureus [6] = experiment: Antibacterial activity against Staphylococcus aureus ATCC 29213 assessed as reduction bacterial growth after 16 hrs by TECAN SPARK microplate reader analysis; assay type: functional; method in brief: as §3
Staphylococcus aureus [7] = experiment: Antibacterial activity against Staphylococcus aureus ATCC 29213 assessed as inhibition of bacterial growth by measuring fold increase in MIC measured after 16 to 18 hrs in presence of NaCl by TECAN SPARK microplate reader analysis; assay type: functional; conditions: time 16-18 hrs; method in brief: as §2
Escherichia coli [8] = experiment: Induction of morphological changes in Escherichia coli ATCC 25922 assessed as cell shrinkage at 8 time of MIC for 6 hrs by scanning electron microscopy; assay type: functional, organism-based
Method in brief: (§4)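 Mid-log cells exposed to compound for 6 h at 37 °C alongside untreated controls. Cells pelleted (3000 rpm, 15 min), washed four times in PBS, and fixed with 2.5% glutaraldehyde. Dehydrated through graded ethanol, critical-point dried and gold-coated, then imaged by SEM.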

Staphylococcus aureus [9] = experiment: Drug resistance, ratio of MIC for Staphylococcus aureus ATCC 29213 after 25 passages to MIC for Staphylococcus aureus ATCC 29213 after initial exposure; assay type: functional; conditions: time 16 hrs
Method in brief: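 Serial passage resistance selection: after each broth MIC determination, bacteria from the 1/2 MIC well were withdrawn and diluted to 1 × 10^6 CFU/mL for the next MIC measurement. Repeated for 25 passages; MIC after passage 25 compared with the initial MIC.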

Escherichia coli [10] = experiment: Bactericidal activity against Escherichia coli ATCC 25922 assessed as reduction in colony forming units at 4 times of MIC measured after 60 mins by time-kill kinetics assay; assay type: functional, organism-based; method in brief: as §1
Escherichia coli [11] = experiment: Antibacterial activity against Escherichia coli ATCC 25922 assessed as inhibition of bacterial growth by measuring fold increase in MIC measured after 16 to 18 hrs in presence of 10% DMEM by TECAN SPARK microplate reader analysis; assay type: functional; conditions: time 16-18 hrs; method in brief: as §2
Klebsiella pneumoniae = experiment: Antibacterial activity against Klebsiella pneumoniae ATCC 10031 assessed as reduction bacterial growth after 16 hrs by TECAN SPARK microplate reader analysis; assay type: functional; method in brief: as §3
Staphylococcus aureus [12] = experiment: Induction of morphological changes in Staphylococcus aureus ATCC 29213 assessed as cellular inclusion leakage at 8 time of MIC for 6 hrs by scanning electron microscopy; assay type: functional, organism-based; method in brief: as §4
Pseudomonas aeruginosa = experiment: Antibacterial activity against Pseudomonas aeruginosa CMCC 10104 assessed as reduction bacterial growth after 16 hrs by TECAN SPARK microplate reader analysis; assay type: functional; method in brief: as §3
Escherichia coli [13] = experiment: Induction of membrane disruption in Escherichia coli ATCC 25922 assessed as increase in red fluorescence at 8 times of MIC for 6 hrs by Hoechst 33342 and propidium iodide staining based confocal microscopic analysis; assay type: functional, organism-based
Staphylococcus aureus [14] = experiment: Antibacterial activity against Staphylococcus aureus ATCC 29213 assessed as inhibition of bacterial growth by measuring fold increase in MIC measured after 16 to 18 hrs in presence of MgCl2 by TECAN SPARK microplate reader analysis; assay type: functional; conditions: time 16-18 hrs; method in brief: as §2
Escherichia coli [15] = experiment: Antibacterial activity against Escherichia coli ATCC 25922 assessed as inhibition of bacterial growth by measuring fold increase in MIC compound preincubated at 120 degree C for 1 hr followed by bacterial culture addition and measured after 16 to 18 hrs by TECAN SPARK microplate reader analysis; assay type: functional; conditions: time 16-18 hrs
Escherichia coli [16] = experiment: Antibacterial activity against Escherichia coli ATCC 25922 assessed as inhibition of bacterial growth by measuring fold increase in MIC measured after 16 to 18 hrs in presence of NaCl by TECAN SPARK microplate reader analysis; assay type: functional; conditions: time 16-18 hrs; method in brief: as §2
Escherichia coli [17] = experiment: Antibacterial activity against Escherichia coli ATCC 25922 assessed as inhibition of bacterial growth by measuring fold increase in MIC measured after 16 to 18 hrs in presence of KCl by TECAN SPARK microplate reader analysis; assay type: functional; conditions: time 16-18 hrs; method in brief: as §2
Escherichia coli [18] = experiment: Induction of outer membrane permeabilization in Escherichia coli ATCC 25922 assessed as increase in fluorescence intensity at 1 to 4 times of MIC incubated for 1 hr by NPN staining based TECAN SPARK microplate reader analysis; assay type: functional, organism-based
Method in brief: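 Overnight E. coli resuspended in PBS and diluted to OD600 0.1. NPN added (10 µM final) for 30 min. Treated with a range of compound concentrations for 1 h in the dark; fluorescence read at Ex 350 / Em 420 nm.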

Escherichia coli [19] = experiment: Induction of inner membrane permeabilization in Escherichia coli ATCC 25922 assessed as increase in fluorescence intensity incubated for 1 hr by propidium iodide staining based TECAN SPARK microplate reader analysis; assay type: functional, organism-based
Method in brief: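 Overnight 37 °C cultures resuspended in PBS and diluted to OD600 0.1. Propidium iodide added (5 µM final) for 30 min. Treated with a range of compound concentrations for 1 h in the dark; fluorescence read at Ex 535 / Em 615 nm.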

## CCCCCCN1C(=O)[C@H](CCCCNC(=N)N)N(Cc2ccc(-c3ccc(CN4C(=O)N(CCCCCC)C(=O)[C@@H]4CCCCNC(=N)N)cc3)cc2)C1=O
Staphylococcus aureus [1]
  Activity: Tde
Escherichia coli [2]
  fold change (FC): ~2
Escherichia coli [3]
  fold change (FC): 1
Staphylococcus aureus [4]
  fold change (FC): 1
Staphylococcus aureus [5]
  fold change (FC): 1
Acinetobacter baumannii
  MIC: 15.6 µg/mL (≈ 20.2 µM)
Staphylococcus aureus [6]
  MIC: 1.95 µg/mL (≈ 2.52 µM)
Staphylococcus aureus [7]
  fold change (FC): 1
Escherichia coli [8]
  Activity: Active
Staphylococcus aureus [9]
  Ratio: <=4
Escherichia coli [10]
  Activity: Active
Escherichia coli [11]
  fold change (FC): 1
Klebsiella pneumoniae
  MIC: 7.81 µg/mL (≈ 10.1 µM)
Staphylococcus aureus [12]
  Activity: Active
Pseudomonas aeruginosa
  MIC: 15.6 µg/mL (≈ 20.2 µM)
Escherichia coli [13]
  Activity: Active
Staphylococcus aureus [14]
  fold change (FC): 1
Escherichia coli [15]
  fold change (FC): 1
Escherichia coli [16]
  fold change (FC): 1
Escherichia coli [17]
  fold change (FC): 1
Escherichia coli [18]
  Activity: Active
Escherichia coli [19]
  Activity: Dose-Dependent Effect
